The test system of data set [1] is T47D breast cancer cell line. Description: MTT cell viability assay, T47D breast cancer cells. The format is cell-based, human. Particulars: 48 h, read-out: IC50 on T47D. In a few lines:
(§1)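 Cells grown in DMEM with 10% FBS, 100 units/ml penicillin/streptomycin and 2 mM L-glutamine at 37 °C, 5% CO₂. 5 × 10³ cells/well were seeded and attached overnight, then given test compound at 0–200 μM for 48 h. MTT was added for 4 h at 37 °C and absorbance read at 570 nm. Viability was taken relative to untreated control cells. Mean ± SD from at least three independent experiments.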
(Tetrazolium dyes change colour on reduction, which living cells bring about.)

The subject of data set [2] is MDA-MB-231 breast cancer cell line. Description: MTT cell viability assay, MDA-MB-231 breast cancer cells. It counts as cell-based, human. Particulars: read-out: IC50 on MDA-MB-231. In a few lines:
as §1

The subject of data set [3] is HaCaT human keratinocyte cell line. The experiment in a line: MTT cell viability assay, HaCaT control cells. It counts as cell-based. Particulars: 48 h, read-out: IC50 on HaCaT (human fibroblasts in text). The method in brief:
as §1

For data set [4], the system named is MCF-7 breast cancer cells. To be noted: 0–100 μM; cited from earlier work.
Data set [5] relates to MDA-MB-231 breast cancer cells. To be noted: 0–100 μM; cited from earlier work.

Like-named read-outs stand apart in the source and are kept apart here.

Regarding `O=Cc1ccc(O)c(O)c1` [Compound 11, 3,4-dihydroxybenzaldehyde], the 50% inhibitory concentration (IC50) in data set [1] (Homo sapiens, T47D) was determined as 67.7 ± 5.9 µM; in data set [2] (Homo sapiens, MDA-MB-231, 48 h), 67.2 ± 5.72 µM; in data set [3] (Homo sapiens, HaCaT) it was 115 ± 7.69 µM. Also, the “cytotoxic effect on MCF-7” value in data set [4] is on record as “did not show an anticancer effect”. Moreover, the “cytotoxic effect on MDA-MB-231” value in data set [5] was “did not show an anticancer effect”.

For `COc1cc([C@@H]2c3cc4c(cc3[C@@H](O[C@@H]3O[C@@H]5CO[C@@H](C)O[C@H]5[C@H](O)[C@H]3O)[C@H]3COC(=O)[C@H]23)OCO4)cc(OC)c1O` [etoposide, reference compound], in data set [3] (Homo sapiens, HaCaT), the IC50 turned out to be 4.86 ± 0.35 µM.

For coelonin [Compound 10], the IC50 amounted to 44.4 ± 2.7 µM in data set [1] (MTT, 0–200 μM); 63.8 ± 10.3 µM in data set [2] (MTT, 48 h, 0–200 μM); 114 ± 7.65 µM in data set [3] (MTT, 0–200 μM).

What is called IC50 is the concentration that inhibits the measured activity by half.

The values are drawn from publication PMC10883021 (ACS Omega, 2024).
